According to ChEMBL document CHEMBL3352378, “Novel carbazole inhibits phospho-STAT3 through induction of protein-tyrosine phosphatase PTPN6” (J Med Chem, 2014):
Active and inactive are the calls of the source. The rule behind the calls is not given here.

Experiments:
[1] = target: Signal transducer and activator of transcription 3 (Homo sapiens) (UniProt P40763); test: Inhibition of STAT3 in human Hs578T cells assessed as reduction of cyclin D1 level at 0.3 to 3 uM after 24 hrs by Western blotting analysis; type: cell-based; conditions: Hs-578T
Chain of Signal transducer and activator of transcription 3 (Homo sapiens) (P40763 whole entry): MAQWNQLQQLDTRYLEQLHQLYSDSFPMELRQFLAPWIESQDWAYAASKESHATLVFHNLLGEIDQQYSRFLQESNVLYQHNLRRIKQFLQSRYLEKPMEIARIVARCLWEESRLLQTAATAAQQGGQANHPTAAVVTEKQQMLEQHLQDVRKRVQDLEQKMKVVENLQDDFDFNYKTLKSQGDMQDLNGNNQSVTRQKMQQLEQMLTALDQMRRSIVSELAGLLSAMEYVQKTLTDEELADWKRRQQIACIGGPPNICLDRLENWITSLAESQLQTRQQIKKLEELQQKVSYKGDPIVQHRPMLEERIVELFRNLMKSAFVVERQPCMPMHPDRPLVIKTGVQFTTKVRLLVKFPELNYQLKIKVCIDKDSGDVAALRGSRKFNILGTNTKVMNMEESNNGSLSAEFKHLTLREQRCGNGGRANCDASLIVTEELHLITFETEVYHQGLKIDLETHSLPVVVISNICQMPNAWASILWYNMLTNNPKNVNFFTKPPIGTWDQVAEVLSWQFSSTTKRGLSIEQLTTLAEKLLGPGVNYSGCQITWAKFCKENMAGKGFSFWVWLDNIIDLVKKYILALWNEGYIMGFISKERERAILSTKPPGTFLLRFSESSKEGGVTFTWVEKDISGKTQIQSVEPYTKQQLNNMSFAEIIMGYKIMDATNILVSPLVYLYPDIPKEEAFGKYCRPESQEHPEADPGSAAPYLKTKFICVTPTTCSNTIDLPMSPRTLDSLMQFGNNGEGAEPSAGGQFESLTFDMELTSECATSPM
Procedure, shortened: (§1)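 HS578T and SUM149PT cells given increasing concentrations for 24 h. Lysates immunoblotted with the indicated antibodies, β-actin as loading control.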

[2] = system: Hs-578T; test: Induction of PTPN6 protein expression in human Hs578T cells transfected with PTPN6-siRNA after 24 hrs by Western blotting analysis; type: functional, cell-based
Procedure, shortened: (§2)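 HS578T cells transfected with 100 nM control or PTPN6 siRNA using Lipofectamine 2000 in serum-free medium. Medium with 20% FBS added after 4 h, and cells kept 3 days. Then treated with DMSO or compound for 24 h. PTPN6 and phospho-STAT3 immunoblotted and quantified by ImageJ densitometry.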

[3] = target: Signal transducer and activator of transcription 3 (Homo sapiens) (UniProt P40763); test: Inhibition of STAT3 in human Hs578T cells assessed as reduction of cyclin D1 mRNA expression at 0.3 to 1 uM after 24 hrs by RT-PCR analysis; type: cell-based; conditions: Hs-578T
Procedure, shortened: (§3)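 HS578T and SUM149PT cells treated for 24 h with increasing concentrations. Transcripts measured by RT-PCR, normalized to GAPDH as loading control.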

[4] = system: Hs-578T; test: Cytotoxicity against human Hs578T cells after 72 hrs by MTT assay; type: functional, cell-based
Procedure, shortened: (§4)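 Cells exposed to increasing concentrations for about 72 h, and viability read by MTT. EC50 fitted with CompuSyn. Two independent experiments, each in triplicate, mean ± SEM. Compound stocks 10 mM in DMSO.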

[5] = target: Signal transducer and activator of transcription 3 (Homo sapiens) (UniProt P40763); test: Inhibition of STAT3 in human Hs578T cells assessed as reduction of survivin mRNA expression at 0.3 to 1 uM after 24 hrs by RT-PCR analysis; type: cell-based; conditions: Hs-578T; procedure, shortened: as §3
[6] = Antitumor activity against human SUM149 cells xenografted in athymic Balb/c nude mouse at 10 to 30 mg/kg, ip administered every other day for 5 days measured on day 5; type: functional, SUM149PT; conditions: dose mg/kg 10-30; route intraperitoneal
Procedure, shortened: (§5)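 SUM149 cells (3×10^6) implanted subcutaneously in the right auxiliary region of male and female athymic nude mice (18–22 g). Groups of five, randomized; dosed ip every other day at 10 or 30 mg/kg from 1 mg/mL Cremophore 10%/PEG400 3%/PBS vehicle, vehicle control. Tumor volume by caliper (L×w×w/2); body weight, appetite, activity and lethargy monitored.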

[7] = system: HCC1937; test: Cytotoxicity against human HCC1937 cells after 72 hrs by MTT assay; type: functional, cell-based; procedure, shortened: as §4
[8] = system: SUM1315MO2; test: Cytotoxicity against human SUM1315MO2 cells after 72 hrs by MTT assay; type: functional, cell-based; procedure, shortened: as §4
[9] = target: Signal transducer and activator of transcription 3 (Homo sapiens) (UniProt P40763); test: Inhibition of STAT3 in human SUM149PT cells assessed as reduction of survivin mRNA expression at 0.3 to 1 uM after 24 hrs by RT-PCR analysis; type: cell-based; procedure, shortened: as §3
[10] = system: BT-549; test: Cytotoxicity against human BT549 cells after 72 hrs by MTT assay; type: functional, cell-based; procedure, shortened: as §4
[11] = target: Signal transducer and activator of transcription 3 (Homo sapiens) (UniProt P40763); test: Inhibition of STAT3 in human SUM149PT cells assessed as reduction of cyclin D1 level at 0.3 to 3 uM after 24 hrs by Western blotting analysis; type: cell-based; procedure, shortened: as §1
[12] = target: Tyrosine-protein phosphatase non-receptor type 6 (Homo sapiens) (UniProt P29350); test: Induction of PTPN6 in human Hs578T cells assessed as inhibition of STAT3 phosphorylation at 3 uM after 16 hrs by Western blotting analysis in presence of pervanadate; type: cell-based; conditions: Hs-578T
Chain of Tyrosine-protein phosphatase non-receptor type 6 (Homo sapiens) (P29350 whole entry): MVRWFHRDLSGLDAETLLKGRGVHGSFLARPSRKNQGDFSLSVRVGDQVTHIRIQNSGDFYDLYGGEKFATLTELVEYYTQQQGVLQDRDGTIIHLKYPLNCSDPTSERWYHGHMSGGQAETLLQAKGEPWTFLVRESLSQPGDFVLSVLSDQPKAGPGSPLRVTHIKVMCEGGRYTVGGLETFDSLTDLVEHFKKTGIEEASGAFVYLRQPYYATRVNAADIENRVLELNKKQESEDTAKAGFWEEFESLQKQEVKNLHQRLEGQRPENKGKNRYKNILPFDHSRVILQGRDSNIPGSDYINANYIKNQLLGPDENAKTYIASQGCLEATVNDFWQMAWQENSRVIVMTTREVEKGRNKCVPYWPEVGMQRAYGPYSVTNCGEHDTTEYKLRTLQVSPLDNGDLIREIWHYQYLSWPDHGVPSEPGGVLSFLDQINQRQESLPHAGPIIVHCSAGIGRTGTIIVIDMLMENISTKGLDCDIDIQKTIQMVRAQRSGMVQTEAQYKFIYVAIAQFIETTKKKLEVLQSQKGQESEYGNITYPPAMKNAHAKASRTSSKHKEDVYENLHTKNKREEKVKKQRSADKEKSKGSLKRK
Procedure, shortened: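 HS578T and SUM149PT cells treated for 16 h without or with increasing pervanadate as a phosphatase inhibitor; JAK1/2 inhibitor CP690550 run in parallel. Lysates immunoblotted for phospho-STAT3 (Y705), with β-actin as loading control.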

[13] = system: A549; test: Cytotoxicity against human A549 cells after 72 hrs by MTT assay; type: functional; conditions: A549, 72 h; procedure, shortened: as §4
[14] = system: A-431; test: Cytotoxicity against human A431 cells after 72 hrs by MTT assay; type: functional; conditions: A-431, 72 h; procedure, shortened: as §4
[15] = system: A549; test: Antitumor activity against human A549 cells xenografted in athymic Balb/c nude mouse at 10 mg/kg, ip administered every other day for 27 days measured up to day 27; type: functional; conditions: 648 h, route intraperitoneal, read-out: TGI
Procedure, shortened: (§6)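 Male and female athymic nude mice (18–22 g) implanted subcutaneously in the right auxiliary region with 3×10^6 A549 cells. Mice were randomized into groups of five 3 days after implantation, and dosing started at about 50 mm³ tumor. Working solution 1 mg/mL in 10% Cremophore/3% PEG400/87% PBS; ip every other day, vehicle control. Caliper volume L×w×w/2, mean ± SEM, n = 5.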

[16] = system: A549; test: Antitumor activity against human A549 cells xenografted in athymic Balb/c nude mouse at 10 mg/kg, ip administered every other day for 27 days measured on day 5; type: functional; conditions: route intraperitoneal, read-out: TGI; procedure, shortened: as §6
[17] = system: A549; test: Antitumor activity against human A549 cells xenografted in athymic Balb/c nude mouse at 10 mg/kg, ip administered every other day for 27 days measured on day 9; type: functional; conditions: route intraperitoneal, read-out: TGI; procedure, shortened: as §6
[18] = system: Mus musculus; test: Toxicity in athymic Balb/c nude mouse xenografted with human SUM149 cells assessed as lethargy at 10 to 30 mg/kg, ip administered every other day for 5 days; type: organism-based; design: dose 10-30 mg/kg, route intraperitoneal; conditions: in vivo, 120 h; procedure, shortened: as §5
[19] = target: Signal transducer and activator of transcription 3 (Homo sapiens) (UniProt P40763); test: Inhibition of STAT3 in human SUM149PT cells assessed as reduction of IL-6 induced STAT3 phosphorylation at Y705 incubated for 2 hrs prior to IL-6 challenge measured after 30 mins by Western blotting analysis; type: cell-based
[20] = Cytotoxicity against human PC3 cells after 72 hrs by MTT assay; type: functional; conditions: PC-3, 72 h; procedure, shortened: as §4
[21] = system: Hs-578T; test: Induction of PTPN6 protein expression in human Hs578T cells transfected with control-siRNA after 24 hrs by Western blotting analysis; type: functional, cell-based; procedure, shortened: as §2

Cc1c(OS(=O)(=O)c2cccc3c(N(C)C)cccc23)ccc2c1[nH]c1cc(O)ccc12
inhibition [1]: Active | Activity [2]: inactive | inhibition [3]: Active | Activity [4]: Active | inhibition [5]: Active | TGI [6]: 57% | Activity [7]: Active | Activity [8]: Active | inhibition [9]: Active | Activity [10]: Active | inhibition [11]: Active | inhibition [12]: inactive | GI50 [13]: 2.5 µM | GI50 [14]: 0.16 µM | inhibition in vivo at 10 mg/kg [15]: 54.9% | inhibition in vivo at 10 mg/kg [16]: 68.7% | inhibition in vivo at 10 mg/kg [17]: 73.8% | Activity [18]: Non-toxic | inhibition [19]: Dose-dependent effect | GI50 [20]: 3 µM | Activity [21]: Active
